Measured values reported in ChEMBL document CHEMBL2384906, “Biological activity, design, synthesis and structure activity relationship of some novel derivatives of curcumin containing sulfonamides” (Eur J Med Chem, 2013).
≈ marks a conversion by molar mass, not a printed value. Calls of active or inactive are those of the source. The rule behind the calls is not given here.

How the values were obtained:
[1] = system: Pseudomonas aeruginosa; test: Antimicrobial activity against Pseudomonas aeruginosa ATCC 15499 assessed as diameter of inhibition zone at 40 uM after 24 hrs by Kirby -Baur disc diffusion method; format: functional; settings: ATCC 15499, 24 h, read-out: DIZ
In short: (§1)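 Kirby-Bauer disc diffusion was used. Acetone stocks (160 µM) were serially doubled down to 80, 40 and 20 µM. 4 µL of each went onto 5 mm sterile paper discs, which were dried 30 min at 50 °C. Inoculum was 1.5 × 10⁸ CFU/mL diluted to 3 × 10² CFU/mL, and 50 µL was spread on Mueller-Hinton agar. After 24 h at 37 °C the inhibition-zone diameter was measured. Ciprofloxacin served as positive control.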

[2] = system: Salmonella typhi; test: Antimicrobial activity against Salmonella typhi ATCC 23564 after 24 hrs by broth micro serial dilution method; format: functional, Salmonella enterica subsp. enterica serovar Typhi; settings: Salmonella enterica, ATCC 23564, 24 h
[3] = system: Curvularia lunata; test: Antifungal activity against Curvularia lunata MTCC 581 assessed as zone of inhibition at 40 uM after 48 hrs by disc diffusion method; format: functional; settings: MTCC 581, 48 h, read-out: IZ
In short: (§2)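 Spores from 4-day potato dextrose agar cultures, suspended in sterile water at 1.5 × 10⁵ CFU/mL. 0.2 mL was spread on potato dextrose agar. 5 mm filter-paper discs soaked with test compound were laid on the lawn. Incubation was 48 h at 28 °C, then the inhibition zone was measured in mm. Fluconazole was the positive control and acetone the negative control.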

[4] = system: Aspergillus flavus; test: Antifungal activity against Aspergillus flavus MTCC 1021 assessed as zone of inhibition at 20 uM after 48 hrs by disc diffusion method; format: functional; in short: as §2
[5] = system: Bacillus cereus; test: Antimicrobial activity against Bacillus cereus MTCC 7350 assessed as diameter of inhibition zone at 40 uM after 24 hrs by Kirby -Baur disc diffusion method; format: functional; in short: as §1
[6] = system: Escherichia coli; test: Antimicrobial activity against Escherichia coli ATCC 35218 assessed as diameter of inhibition zone at 80 uM after 24 hrs by Kirby -Baur disc diffusion method; format: functional; settings: ATCC 35218, 24 h, read-out: DIZ; in short: as §1
[7] = system: Aspergillus niger; test: Antifungal activity against Aspergillus niger MTCC 1108 assessed as zone of inhibition at 80 uM after 48 hrs by disc diffusion method; format: functional; settings: MTCC 1108, 48 h, read-out: IZ; in short: as §2
[8] = system: Pseudomonas aeruginosa; test: Antimicrobial activity against Pseudomonas aeruginosa ATCC 15499 after 24 hrs by broth micro serial dilution method; format: functional; settings: ATCC 15499, 24 h
In short: (§3)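 This was broth microdilution in autoclaved Mueller-Hinton broth. 150 µL of compound per well was serially diluted […], and 50 µL of test organism was added. Plates were incubated 24 h at 37 °C and optical density was read.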

[9] = system: Escherichia coli; test: Antimicrobial activity against Escherichia coli ATCC 35218 after 24 hrs by broth micro serial dilution method; format: functional; settings: ATCC 35218, 24 h; in short: as §3
[10] = system: HepG2; test: Cytotoxicity against human HepG2 cells after 24 hrs by MTT assay; format: functional, cell-based
In short: (§4)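 The MTT assay seeded 5 × 10⁴ cells per well and grew them 24 h in RPMI 1640 with compound at 2.5–200 µM. Medium without cells was the blank and adriamycin the positive control. MTT was added for 4 h at 37 °C, formazan was solubilised, and absorbance was read at 570 nm. IC50 is the concentration that cuts viability 50% against untreated cells.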

[11] = system: Staphylococcus aureus; test: Antimicrobial activity against Staphylococcus aureus ATCC 11632 after 24 hrs by broth micro serial dilution method; format: functional; settings: ATCC 11632, 24 h; in short: as §3
[12] = system: HCT-116; test: Cytotoxicity against human HCT116 cells after 24 hrs by MTT assay; format: functional, cell-based; in short: as §4
[13] = system: Escherichia coli; test: Antimicrobial activity against Escherichia coli ATCC 35218 assessed as diameter of inhibition zone at 40 uM after 24 hrs by Kirby -Baur disc diffusion method; format: functional; in short: as §1
[14] = system: Trichoderma viride; test: Antifungal activity against Trichoderma viride MTCC 1107 after 48 hrs; format: functional; settings: MTCC 1107, 48 h
[15] = system: Curvularia lunata; test: Antifungal activity against Curvularia lunata MTCC 581 assessed as zone of inhibition at 20 uM after 48 hrs by disc diffusion method; format: functional; settings: MTCC 581, 48 h, read-out: IZ; in short: as §2
[16] = system: Bacillus cereus; test: Antimicrobial activity against Bacillus cereus MTCC 7350 after 24 hrs by broth micro serial dilution method; format: functional; settings: MTCC 7350, 24 h; in short: as §3
[17] = system: Aspergillus niger; test: Antifungal activity against Aspergillus niger MTCC 1108 assessed as zone of inhibition at 40 uM after 48 hrs by disc diffusion method; format: functional; in short: as §2
[18] = system: Trichoderma viride; test: Antifungal activity against Trichoderma viride MTCC 1107 assessed as zone of inhibition at 80 uM after 48 hrs by disc diffusion method; format: functional; settings: MTCC 1107, 48 h, read-out: IZ; in short: as §2
[19] = system: Salmonella typhi; test: Antimicrobial activity against Salmonella typhi ATCC 23564 assessed as diameter of inhibition zone at 20 uM after 24 hrs by Kirby -Baur disc diffusion method; format: functional; settings: Salmonella enterica subsp. enterica serovar Typhi
[20] = system: Bacillus cereus; test: Antimicrobial activity against Bacillus cereus MTCC 7350 assessed as diameter of inhibition zone at 20 uM after 24 hrs by Kirby -Baur disc diffusion method; format: functional; in short: as §1
[21] = system: Aspergillus flavus; test: Antifungal activity against Aspergillus flavus MTCC 1021 assessed as zone of inhibition at 40 uM after 48 hrs by disc diffusion method; format: functional; settings: MTCC 1021, 48 h, read-out: IZ; in short: as §2
[22] = system: Aspergillus flavus; test: Antifungal activity against Aspergillus flavus MTCC 1021 after 48 hrs; format: functional; settings: MTCC 1021, 48 h
[23] = system: Pseudomonas aeruginosa; test: Antimicrobial activity against Pseudomonas aeruginosa ATCC 15499 assessed as diameter of inhibition zone at 80 uM after 24 hrs by Kirby -Baur disc diffusion method; format: functional; settings: ATCC 15499, 24 h, read-out: DIZ; in short: as §1
[24] = system: QG-56; test: Cytotoxicity against human QG56 cells after 24 hrs by MTT assay; format: functional, cell-based; in short: as §4
[25] = system: Mus musculus; test: Antiinflammatory activity in mouse assessed as inhibition of carrageenan-induced increase in paw volume at 200 mg/kg administered 1 hr prior to carrageenan challenge measured after 3 hrs relative to control; format: functional
In short: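 Mice were fasted 2 h and placed in groups of five. Controls received saline i.p. Phenylbutazone was given at 100 mg/kg i.p., curcumin at 200 mg/kg i.p., and derivatives at 200 mg/kg. After 1 h, 0.1 mL of 1% carrageenan in saline was injected subplantar into the right hind paw. Paw volume was followed by plethysmometer for 3 h, and % inhibition was calculated as (Vc − Vt)/Vc × 100.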

[26] = system: Bacillus cereus; test: Antimicrobial activity against Bacillus cereus MTCC 7350 assessed as diameter of inhibition zone at 80 uM after 24 hrs by Kirby -Baur disc diffusion method; format: functional; settings: MTCC 7350, 24 h, read-out: DIZ; in short: as §1
[27] = system: Escherichia coli; test: Antimicrobial activity against Escherichia coli ATCC 35218 assessed as diameter of inhibition zone at 20 uM after 24 hrs by Kirby -Baur disc diffusion method; format: functional; in short: as §1
[28] = system: Salmonella typhi; test: Antimicrobial activity against Salmonella typhi ATCC 23564 assessed as diameter of inhibition zone at 80 uM after 24 hrs by Kirby -Baur disc diffusion method; format: functional, Salmonella enterica subsp. enterica serovar Typhi; settings: Salmonella enterica, ATCC 23564, 24 h; read-out: DIZ
[29] = system: Aspergillus niger; test: Antifungal activity against Aspergillus niger MTCC 1108 after 48 hrs; format: functional; settings: MTCC 1108, 48 h
[30] = system: Staphylococcus aureus; test: Antimicrobial activity against Staphylococcus aureus ATCC 11632 assessed as diameter of inhibition zone at 80 uM after 24 hrs by Kirby -Baur disc diffusion method; format: functional; settings: ATCC 11632, 24 h, read-out: DIZ; in short: as §1
[31] = system: Aspergillus flavus; test: Antifungal activity against Aspergillus flavus MTCC 1021 assessed as zone of inhibition at 80 uM after 48 hrs by disc diffusion method; format: functional; settings: MTCC 1021, 48 h, read-out: IZ; in short: as §2
[32] = system: Pseudomonas aeruginosa; test: Antimicrobial activity against Pseudomonas aeruginosa ATCC 15499 assessed as diameter of inhibition zone at 20 uM after 24 hrs by Kirby -Baur disc diffusion method; format: functional; in short: as §1
[33] = system: Staphylococcus aureus; test: Antimicrobial activity against Staphylococcus aureus ATCC 11632 assessed as diameter of inhibition zone at 20 uM after 24 hrs by Kirby -Baur disc diffusion method; format: functional; in short: as §1
[34] = system: HeLa; test: Cytotoxicity against human HeLa cells after 24 hrs by MTT assay; format: functional, cell-based; in short: as §4
[35] = system: Curvularia lunata; test: Antifungal activity against Curvularia lunata MTCC 581 after 48 hrs; format: functional; settings: MTCC 581, 48 h
[36] = system: Staphylococcus aureus; test: Antimicrobial activity against Staphylococcus aureus ATCC 11632 assessed as diameter of inhibition zone at 40 uM after 24 hrs by Kirby -Baur disc diffusion method; format: functional; in short: as §1
[37] = system: Aspergillus niger; test: Antifungal activity against Aspergillus niger MTCC 1108 assessed as zone of inhibition at 20 uM after 48 hrs by disc diffusion method; format: functional; in short: as §2
[38] = system: Curvularia lunata; test: Antifungal activity against Curvularia lunata MTCC 581 assessed as zone of inhibition at 80 uM after 48 hrs by disc diffusion method; format: functional; settings: MTCC 581, 48 h, read-out: IZ; in short: as §2
[39] = system: Trichoderma viride; test: Antifungal activity against Trichoderma viride MTCC 1107 assessed as zone of inhibition at 40 uM after 48 hrs by disc diffusion method; format: functional; settings: MTCC 1107, 48 h, read-out: IZ; in short: as §2
[40] = system: Trichoderma viride; test: Antifungal activity against Trichoderma viride MTCC 1107 assessed as zone of inhibition at 20 uM after 48 hrs by disc diffusion method; format: functional; settings: MTCC 1107, 48 h, read-out: IZ; in short: as §2
[41] = system: Salmonella typhi; test: Antimicrobial activity against Salmonella typhi ATCC 23564 assessed as diameter of inhibition zone at 40 uM after 24 hrs by Kirby -Baur disc diffusion method; format: functional; settings: Salmonella enterica subsp. enterica serovar Typhi

COc1cc(/C=C/C(=O)C(/N=N/c2ccc(S(=O)(=O)Nc3cc(C)on3)cc2)=C(O)/C=C/c2ccc(O)c(OC)c2)ccc1O
zone of inhibition at 40 µM [1]: 9 mm | MIC [2]: > 80 µM | zone of inhibition at 40 µM [3]: 11 mm | inhibition zone (IZ) [4]: inactive | diameter of the inhibition zone (DIZ) [5]: inactive | zone of inhibition at 80 µM [6]: 11 mm | zone of inhibition at 80 µM [7]: 12 mm | MIC [8]: > 80 µM | MIC [9]: > 80 µM | IC50 [10]: Not Active | MIC [11]: > 80 µM | IC50 [12]: Not Active | diameter of the inhibition zone (DIZ) [13]: inactive | MIC [14]: 80 µM (≈ 50.6 µg/mL) | zone of inhibition at 20 µM [15]: 9 mm | MIC [16]: > 80 µM | inhibition zone (IZ) [17]: inactive | zone of inhibition at 80 µM [18]: 13 mm | diameter of the inhibition zone (DIZ) [19]: inactive | diameter of the inhibition zone (DIZ) [20]: inactive | zone of inhibition at 40 µM [21]: 9 mm | MIC [22]: 80 µM (≈ 50.6 µg/mL) | zone of inhibition at 80 µM [23]: 9 mm | IC50 [24]: Not Active | inhibition in vivo at 200 mg/kg [25]: 14.5% | zone of inhibition at 80 µM [26]: 9 mm | diameter of the inhibition zone (DIZ) [27]: inactive | zone of inhibition at 80 µM [28]: 9 mm | MIC [29]: > 80 µM | zone of inhibition at 80 µM [30]: 9 mm | zone of inhibition at 80 µM [31]: 10 mm | diameter of the inhibition zone (DIZ) [32]: inactive | diameter of the inhibition zone (DIZ) [33]: inactive | IC50 [34]: > 100 µM | MIC [35]: 80 µM (≈ 50.6 µg/mL) | diameter of the inhibition zone (DIZ) [36]: inactive | inhibition zone (IZ) [37]: inactive | zone of inhibition at 80 µM [38]: 13 mm | zone of inhibition at 40 µM [39]: 11 mm | zone of inhibition at 20 µM [40]: 9 mm | diameter of the inhibition zone (DIZ) [41]: inactive
